Tests used:
[1] = molecular target: T1, Aurora kinase A (Homo sapiens, UniProt O14965); experiment: Inhibition of Aurora kinase A assessed as phosphorylation of Lats2 substrate at […] by FRET assay
T1 sequence (O14965 whole entry): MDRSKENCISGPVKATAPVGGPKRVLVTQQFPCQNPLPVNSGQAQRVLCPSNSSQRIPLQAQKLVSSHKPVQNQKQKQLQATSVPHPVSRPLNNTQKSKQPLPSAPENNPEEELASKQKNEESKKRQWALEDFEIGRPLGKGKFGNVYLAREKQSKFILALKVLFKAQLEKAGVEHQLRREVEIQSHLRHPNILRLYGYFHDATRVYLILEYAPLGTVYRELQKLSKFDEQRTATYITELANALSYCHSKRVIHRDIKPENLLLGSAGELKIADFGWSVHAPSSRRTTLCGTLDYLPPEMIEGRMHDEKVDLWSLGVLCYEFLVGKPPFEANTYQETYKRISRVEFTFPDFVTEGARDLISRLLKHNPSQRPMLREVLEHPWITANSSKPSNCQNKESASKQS

[2] = molecular target: Cyclin-dependent kinase 1/cyclin B1 (Homo sapiens, UniProt P06493); experiment: Inhibition of CDK1/Cyclin B assessed as phosphorylation of Z-lyte Peptide at […] by FRET assay; assay type: protein-complex assay
Method in brief: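 Z-lyte FRET kinase assay. Kinase was at 3 nM final with a coumarin/fluorescein-labelled synthetic peptide substrate and ATP. Development-step cleavage of non-phosphorylated peptide disrupts FRET. % phosphorylation was calculated from the coumarin:fluorescein emission ratio, read at 445–520 nm. EC50s were obtained by curve fitting.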

[3] = tested on: K562; experiment: Cell cycle arrest in human K562 cells assessed as accumulation of cells at G2/M phase after 24 hrs using propidium iodide by flow cytometry; assay type: functional, cell-based; settings: K562, 24 h, read-out: IC50
Method in brief: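 2 × 10⁴ K562 cells were exposed to varying compound concentrations for 24 h. Cells were stained with propidium iodide (50 µg/ml) in PBS containing 1% sodium citrate and 0.1% Triton X-100, and 5000 events were collected by flow cytometry. Cycle data were modelled by the Watson method. The minimum arrest concentration was taken where the G2:M peak ratio exceeded 1.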

[4] = tested on: HCT-116; experiment: Cytotoxicity against human HCT116 cells assessed as growth inhibition at 0.01 to 10 uM after 5 days by MTS assay; assay type: functional, cell-based; settings: HCT-116, 120 h
[5] = Apparent permeability from apical to basolateral side of the human Caco2 cells after 2 hrs; assay type: ADME, cell-based; settings: Caco-2
Method in brief: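 Caco-2 cells, passage 25–50, were grown on transwell inserts. They were washed and pre-incubated 30 min at 37 °C in HBSS with 25 mM HEPES and 1% DMSO. Compound was added to the apical chamber and apical-to-basolateral transport was measured after 2 h at 37 °C with gentle shaking.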

[6] = Efflux ratio of permeability in human Caco2 cells; assay type: ADME, cell-based; settings: Caco-2
Method in brief: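 Caco-2 bidirectional transport, passage 25–50, in HBSS/25 mM HEPES/1% DMSO after a 30 min pre-incubation at 37 °C. Compound was dosed apically (A–B) or basolaterally (B–A) and incubated 2 h at 37 °C with gentle shaking.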

[7] = Hepatic blood flow in mouse liver microsomes assessed as compound remaining at 1.0 uM pre incubated for 5 mins at pH 7.4 by LC/MS/MS analysis; assay type: ADME, Microsome; settings: read-out: QH
Method in brief: (§1)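 Liver microsomes at 1 mg/mL protein in 50 mM potassium phosphate, pH 7.4, with 2.5 mM NADPH. Compound was used at 1.0 µM final and pre-incubated 5 min at 37 °C before NADPH started the reaction. Samples were taken at 0, 5 and 30 min, quenched in acetonitrile, and filtered. Results are expressed as %Q_h (hepatic blood flow).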

[8] = Hepatic blood flow in rat liver microsomes assessed as compound remaining at 1.0 uM pre incubated for 5 mins at pH 7.4 by LC/MS/MS analysis; assay type: ADME, Microsome; settings: read-out: QH; method in brief: as §1
[9] = Hepatic blood flow in human liver microsomes assessed as compound remaining at 1.0 uM pre incubated for 5 mins at pH 7.4 by LC/MS/MS analysis; assay type: ADME, Microsome; settings: read-out: QH; method in brief: as §1
[10] = molecular target: T2, Cytochrome P450 3A4 (Homo sapiens, UniProt P08684); experiment: Inhibition of CYP3A4 using a fluorescent probe 7-benzyloxy-4(trifluoromethyl)-coumarin; assay type: ADME
[11] = molecular target: T2, Cytochrome P450 3A4; experiment: Inhibition of CYP3A4 using a fluorescent probe 7-benzyloxyquinoline; assay type: ADME
[12] = molecular target: Cytochrome P450 2C19 (Homo sapiens, UniProt P33261); experiment: Inhibition of CYP2C19; assay type: ADME
[13] = molecular target: Cytochrome P450 2C9 (Homo sapiens, UniProt P11712); experiment: Inhibition of CYP2C9 using a fluorescent probe 7-methoxy-4-trifluoromethylcoumarin; assay type: ADME
Method in brief: (§2)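 Fluorescent-probe CYP inhibition assay. Probes: 7-methoxy-4-trifluoromethylcoumarin for 2C9; 3-[2-(N,N-diethyl-N-methylamino)ethyl]-7-methoxy-4-methylcoumarin for 2D6.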

[14] = molecular target: Cytochrome P450 2D6 (Homo sapiens, UniProt P10635); experiment: Inhibition of CYP2D6 using a fluorescent probe 3-[2-(N,N-diethyl-N-methylamino)ethyl]-7-methoxy-4methylcoumarin; assay type: ADME; method in brief: as §2
[15] = molecular target: T3, Cytochrome P450 1A2 (Homo sapiens, UniProt P05177); experiment: Inhibition of CYP1A2; assay type: ADME
T3 sequence (P05177 whole entry): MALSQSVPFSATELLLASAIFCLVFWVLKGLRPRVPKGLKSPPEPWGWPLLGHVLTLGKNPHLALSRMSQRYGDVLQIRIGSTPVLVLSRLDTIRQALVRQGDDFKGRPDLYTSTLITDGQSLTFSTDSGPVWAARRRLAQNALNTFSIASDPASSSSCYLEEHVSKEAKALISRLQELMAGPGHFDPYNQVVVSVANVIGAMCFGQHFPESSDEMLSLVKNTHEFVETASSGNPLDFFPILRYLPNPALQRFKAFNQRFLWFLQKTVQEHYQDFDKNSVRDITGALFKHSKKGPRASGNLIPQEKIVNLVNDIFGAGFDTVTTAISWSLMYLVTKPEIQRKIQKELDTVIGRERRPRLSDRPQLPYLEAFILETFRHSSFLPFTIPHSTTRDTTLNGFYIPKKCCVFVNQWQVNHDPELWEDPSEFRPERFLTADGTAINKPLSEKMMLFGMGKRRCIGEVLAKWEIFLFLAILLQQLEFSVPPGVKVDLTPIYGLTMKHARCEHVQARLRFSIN

[16] = molecular target: hERG (KCNH2) (Homo sapiens, UniProt Q12809); experiment: Inhibition of human ERG up to 10 uM by patch clamp method
[17] = tested on: HCT-116; experiment: Antitumor activity against human HCT116 cells xenografted in nu/nu mouse assessed as tumor growth inhibition at 15 to 30 mg/kg, ip for 21 days relative to control; assay type: functional; settings: dose mg/kg 15-30, route intraperitoneal
[18] = tested on: Mus musculus; experiment: Toxicity in nu/nu mouse xenografted with human HCT116 cells assessed as change in body weight at 15 to 30 mg/kg, […]; assay type: organism-based, HCT-116; parameters: dose 15-30 mg/kg, route intraperitoneal; settings: in vivo, ip, 504 h

T2 sequence (P08684 whole entry): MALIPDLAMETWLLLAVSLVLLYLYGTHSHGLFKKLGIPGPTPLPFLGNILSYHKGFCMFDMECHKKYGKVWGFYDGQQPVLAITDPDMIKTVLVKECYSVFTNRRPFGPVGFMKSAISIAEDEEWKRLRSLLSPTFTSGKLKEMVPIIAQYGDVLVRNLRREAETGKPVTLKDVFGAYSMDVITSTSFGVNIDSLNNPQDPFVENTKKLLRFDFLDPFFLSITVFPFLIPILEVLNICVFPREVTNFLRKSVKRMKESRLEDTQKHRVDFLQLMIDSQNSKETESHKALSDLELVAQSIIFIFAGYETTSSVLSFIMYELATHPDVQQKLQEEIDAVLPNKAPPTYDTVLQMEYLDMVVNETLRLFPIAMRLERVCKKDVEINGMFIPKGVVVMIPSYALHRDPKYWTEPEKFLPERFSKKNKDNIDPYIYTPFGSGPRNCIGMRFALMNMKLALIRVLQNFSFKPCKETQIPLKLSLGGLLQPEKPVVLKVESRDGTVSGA
Sequence of Cyclin-dependent kinase 1/cyclin B1 (P06493 whole entry): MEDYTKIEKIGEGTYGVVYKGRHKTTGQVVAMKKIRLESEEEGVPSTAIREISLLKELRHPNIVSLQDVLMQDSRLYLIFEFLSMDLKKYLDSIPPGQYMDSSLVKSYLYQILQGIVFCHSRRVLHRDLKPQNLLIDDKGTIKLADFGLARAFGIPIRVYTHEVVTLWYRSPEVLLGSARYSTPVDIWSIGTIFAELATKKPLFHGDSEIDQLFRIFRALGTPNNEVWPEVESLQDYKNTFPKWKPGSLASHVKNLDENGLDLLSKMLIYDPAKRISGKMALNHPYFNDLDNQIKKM
Sequence of Cyclin-dependent kinase 1/cyclin B1 (P14635 whole entry, further chain): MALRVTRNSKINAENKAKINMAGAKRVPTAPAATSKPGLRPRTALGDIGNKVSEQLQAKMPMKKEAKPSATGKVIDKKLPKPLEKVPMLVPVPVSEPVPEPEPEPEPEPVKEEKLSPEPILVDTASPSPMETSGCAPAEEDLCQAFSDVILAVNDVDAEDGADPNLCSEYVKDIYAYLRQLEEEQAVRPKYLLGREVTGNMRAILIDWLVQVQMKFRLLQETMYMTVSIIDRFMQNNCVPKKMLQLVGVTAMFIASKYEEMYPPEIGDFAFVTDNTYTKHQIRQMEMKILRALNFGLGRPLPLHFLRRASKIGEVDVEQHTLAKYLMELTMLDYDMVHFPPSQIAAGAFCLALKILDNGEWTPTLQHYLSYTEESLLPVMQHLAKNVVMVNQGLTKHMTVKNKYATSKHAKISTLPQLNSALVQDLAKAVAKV
Sequence of Cytochrome P450 2C9 (P11712 whole entry): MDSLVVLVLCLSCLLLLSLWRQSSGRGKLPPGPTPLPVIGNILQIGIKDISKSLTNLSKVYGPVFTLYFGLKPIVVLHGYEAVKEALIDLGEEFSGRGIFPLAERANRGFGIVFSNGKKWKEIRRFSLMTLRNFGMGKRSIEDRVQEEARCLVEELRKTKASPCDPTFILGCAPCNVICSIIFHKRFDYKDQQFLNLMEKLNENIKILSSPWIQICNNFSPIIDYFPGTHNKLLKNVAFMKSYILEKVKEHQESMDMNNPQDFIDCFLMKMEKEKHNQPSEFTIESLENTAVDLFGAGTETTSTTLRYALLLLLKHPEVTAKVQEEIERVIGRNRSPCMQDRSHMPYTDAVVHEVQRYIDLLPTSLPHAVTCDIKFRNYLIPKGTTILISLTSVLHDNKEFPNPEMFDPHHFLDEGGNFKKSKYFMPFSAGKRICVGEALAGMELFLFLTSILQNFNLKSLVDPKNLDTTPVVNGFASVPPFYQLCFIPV
Sequence of Cytochrome P450 2C19 (P33261 whole entry): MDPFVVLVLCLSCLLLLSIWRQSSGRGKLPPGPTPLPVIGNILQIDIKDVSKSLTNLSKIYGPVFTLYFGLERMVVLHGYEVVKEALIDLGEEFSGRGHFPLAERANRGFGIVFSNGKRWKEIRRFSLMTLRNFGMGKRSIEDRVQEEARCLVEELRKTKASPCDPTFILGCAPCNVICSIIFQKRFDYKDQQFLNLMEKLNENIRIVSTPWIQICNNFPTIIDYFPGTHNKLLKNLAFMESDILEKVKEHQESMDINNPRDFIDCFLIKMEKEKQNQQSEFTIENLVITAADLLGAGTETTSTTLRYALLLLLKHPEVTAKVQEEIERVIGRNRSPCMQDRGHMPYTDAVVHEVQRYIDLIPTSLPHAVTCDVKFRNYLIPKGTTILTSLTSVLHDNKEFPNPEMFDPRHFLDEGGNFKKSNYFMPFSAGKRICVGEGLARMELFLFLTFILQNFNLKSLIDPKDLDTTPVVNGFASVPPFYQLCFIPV
Sequence of Cytochrome P450 2D6 (P10635 whole entry): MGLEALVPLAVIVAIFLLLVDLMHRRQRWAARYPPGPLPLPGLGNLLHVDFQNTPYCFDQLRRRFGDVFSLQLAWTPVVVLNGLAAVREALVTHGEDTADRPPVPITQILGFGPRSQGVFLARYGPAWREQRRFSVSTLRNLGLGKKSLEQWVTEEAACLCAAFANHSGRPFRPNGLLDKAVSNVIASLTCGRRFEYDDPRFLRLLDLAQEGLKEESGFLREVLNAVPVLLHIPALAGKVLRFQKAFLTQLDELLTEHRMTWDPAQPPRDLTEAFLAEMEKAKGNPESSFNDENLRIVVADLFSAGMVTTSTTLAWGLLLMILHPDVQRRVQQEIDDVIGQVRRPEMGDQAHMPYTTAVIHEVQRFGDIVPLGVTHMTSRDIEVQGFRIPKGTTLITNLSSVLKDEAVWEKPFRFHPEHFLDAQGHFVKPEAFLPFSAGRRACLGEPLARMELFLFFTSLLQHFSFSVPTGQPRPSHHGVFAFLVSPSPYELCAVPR
Sequence of hERG (KCNH2) (Q12809 whole entry): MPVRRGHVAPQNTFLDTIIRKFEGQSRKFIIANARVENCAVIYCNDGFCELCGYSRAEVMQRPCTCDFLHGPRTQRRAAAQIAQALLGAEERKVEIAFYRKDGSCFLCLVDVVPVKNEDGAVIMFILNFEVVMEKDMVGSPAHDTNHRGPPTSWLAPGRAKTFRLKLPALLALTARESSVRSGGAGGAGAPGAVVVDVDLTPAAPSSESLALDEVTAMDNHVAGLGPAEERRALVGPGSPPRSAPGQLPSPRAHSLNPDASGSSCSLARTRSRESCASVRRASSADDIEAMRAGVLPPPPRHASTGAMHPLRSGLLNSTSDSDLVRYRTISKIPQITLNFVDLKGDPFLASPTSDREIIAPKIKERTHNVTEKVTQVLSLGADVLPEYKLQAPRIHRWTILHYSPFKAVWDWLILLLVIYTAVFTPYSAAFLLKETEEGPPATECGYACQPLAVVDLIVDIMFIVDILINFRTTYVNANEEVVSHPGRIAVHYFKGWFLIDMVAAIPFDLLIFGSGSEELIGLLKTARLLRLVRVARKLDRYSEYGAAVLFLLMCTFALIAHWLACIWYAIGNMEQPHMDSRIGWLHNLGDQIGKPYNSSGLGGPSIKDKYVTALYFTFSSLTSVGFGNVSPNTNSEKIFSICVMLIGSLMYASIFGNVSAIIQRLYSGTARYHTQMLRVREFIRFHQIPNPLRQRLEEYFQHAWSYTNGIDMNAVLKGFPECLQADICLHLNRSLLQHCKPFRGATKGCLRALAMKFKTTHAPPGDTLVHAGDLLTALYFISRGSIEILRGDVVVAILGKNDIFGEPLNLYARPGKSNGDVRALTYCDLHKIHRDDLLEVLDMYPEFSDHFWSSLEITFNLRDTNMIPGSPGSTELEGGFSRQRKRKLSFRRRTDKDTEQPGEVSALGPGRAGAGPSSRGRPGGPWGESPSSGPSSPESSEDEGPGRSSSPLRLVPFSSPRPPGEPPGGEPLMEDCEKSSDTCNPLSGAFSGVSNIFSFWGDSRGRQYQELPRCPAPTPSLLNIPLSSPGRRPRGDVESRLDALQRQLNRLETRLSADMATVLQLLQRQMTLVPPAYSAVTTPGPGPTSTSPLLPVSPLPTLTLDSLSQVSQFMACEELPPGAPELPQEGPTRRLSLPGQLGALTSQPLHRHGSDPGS

| SMILES | IC50 [1] | IC50 [2] | Minimum G2/M arrest concentration [3] | IC50 [4] | other results |
| --- | --- | --- | --- | --- | --- |
| CS(=O)(=O)N(CCO)c1ccc(Nc2ncc3cnn(C4CCCCCC4)c3n2)cc1 | 13 nM | 5 nM | 30 nM | 77 nM |  |
| CS(=O)(=O)N(CCN1CCOCC1)c1ccc(Nc2ncc3cnn(C4CCCCCC4)c3n2)cc1 | 14 nM | 23 nM | 100 nM | 160 nM | Papp A→B at 2 h [5]: 26.5 ×10⁻⁶ cm/s; efflux ratio [6]: 1.1; hepatic extraction ratio at 5 min, 1 µM [7]: 0.96; hepatic extraction ratio at 5 min, 1 µM [8]: 0.94; hepatic extraction ratio at 5 min, 1 µM [9]: 0.95; IC50 [10]: 40 nM; IC50 [11]: 40 nM; IC50 [12]: 30 nM; IC50 [13]: 1 nM; IC50 [14]: > 10 µM; IC50 [15]: > 10 µM; inhibition at up to 10 uM [16]: 40%; growth inhibition (GI) [17]: 50%; Activity [18]: Non-toxic |
| CS(=O)(=O)N(CCCN1CCOCC1)c1ccc(Nc2ncc3cnn(C4CCCCCC4)c3n2)cc1 |  | 5 nM | 100 nM | 170 nM |  |
| CS(=O)(=O)N(CCCO)c1ccc(Nc2ncc3cnn(C4CCCCCC4)c3n2)cc1 | 6 nM | 6 nM | 100 nM | 78 nM |  |
| CC(C)N(c1ccc(Nc2ncc3cnn(C4CCCCCC4)c3n2)cc1)S(C)(=O)=O | 5 nM | 90 nM | 300 nM | 240 nM |  |
| CS(=O)(=O)N(CCN)c1ccc(Nc2ncc3cnn(C4CCCCCC4)c3n2)cc1 | 20 nM | 5 nM | 100 nM | 60 nM |  |
| CS(=O)(=O)N(Cc1ccncc1)c1ccc(Nc2ncc3cnn(C4CCCCCC4)c3n2)cc1 | 30 nM | 23 nM | 300 nM | 250 nM |  |
| CS(=O)(=O)N(CCCN1CCCCC1)c1ccc(Nc2ncc3cnn(C4CCCCCC4)c3n2)cc1 | 9 nM | 6 nM | 100 nM | 92 nM |  |
| CS(=O)(=O)Nc1ccc(Nc2ncc3cnn(C4CCCCCC4)c3n2)cn1 |  | 7 nM | 300 nM | 210 nM | Papp A→B at 2 h [5]: 20.1 ×10⁻⁶ cm/s; efflux ratio [6]: 1.5; hepatic extraction ratio at 5 min, 1 µM [7]: 0.33; hepatic extraction ratio at 5 min, 1 µM [8]: 0.3; hepatic extraction ratio at 5 min, 1 µM [9]: 0.39; IC50 [10]: > 10000 nM; IC50 [11]: > 10000 nM; IC50 [12]: > 10000 nM; IC50 [13]: > 10000 nM; IC50 [14]: > 10 µM; IC50 [15]: > 10 µM; inhibition at up to 10 uM [16]: 6.5% |
| CS(=O)(=O)N(CCN1CCOCC1)c1ccc(Nc2ncc3cnn(C4CCCCCC4)c3n2)cn1 | 150 nM | 31 nM | 2000 nM | 500 nM |  |
| CS(=O)(=O)N(CCN1CCCC1)c1ccc(Nc2ncc3cnn(C4CCCCCC4)c3n2)cn1 | 350 nM | 10 nM | 1000 nM | 125 nM |  |
| CN(C)CCN(c1ccc(Nc2ncc3cnn(C4CCCCCC4)c3n2)cn1)S(C)(=O)=O | 260 nM | 10 nM | 300 nM | 220 nM |  |
| CS(=O)(=O)N(CCO)c1ccc(Nc2ncc3cnn(C4CCCCCC4)c3n2)cn1 | 110 nM | 4 nM | 300 nM | 145 nM |  |
| CS(=O)(=O)N(CCN)c1ccc(Nc2ncc3cnn(C4CCCCCC4)c3n2)cn1 |  | 3 nM | 300 nM | 119 nM |  |
| CS(=O)(=O)N(Cc1ccncc1)c1ccc(Nc2ncc3cnn(C4CCCCCC4)c3n2)cn1 | 95 nM | 13 nM | 300 nM | 320 nM |  |
| CS(=O)(=O)N(c1ccc(Nc2ncc3cnn(C4CCCCCC4)c3n2)nc1)S(C)(=O)=O | > 10000 nM | > 10000 nM | > 3000 nM |  |  |
